Consider twelve compounds from ChEMBL document CHEMBL1156656, “HIV-1 ribonuclease H inhibitory phenolic glycosides from Eugenia hyemalis” (J Nat Prod, 2008).

Calls of active or inactive are those of the source. The rule behind the calls is not given here.

A short description of assay [1]: Inhibition of human RNase H by FRET assay. The method, boiled down: (§1)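 RNase H enzymes (HIV-1, HIV-2, human) assayed by high-throughput fluorescence resonance energy transfer (FRET) cleavage assay; extracts run in presence of 1% bovine serum albumin.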
Assay [2] has as its system Escherichia coli. Nature of the assay: Inhibition of Escherichia coli RNase H by FRET assay.
Assay [3] is described as follows: Inhibition of HIV2 RNase H by FRET assay. Also noted: species or system Human immunodeficiency virus 2. The method, boiled down:
as §1

Assay [4] in a line: Inhibition of HIV1 RNase H by FRET assay. Also noted: species or system Human immunodeficiency virus 1. The method, boiled down: as §1
The subject of assay [5] is Human immunodeficiency virus. Nature of the assay: Antiviral activity against HIV-RF in human CEM-SS cells assessed as cytopathogenicity at 20 ug/ml. Type of assay: functional, organism-based. The essentials:
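Human CEM-SS T cells infected with HIV-1 strain RF; XTT-based cell viability read-out of protection from viral cytopathic effect; highest dose tested 20 μg/mL.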

`O=C(OC[C@H]1O[C@@H](Oc2ccc(O)cc2)[C@H](OC(=O)c2cc(O)c(O)c(O)c2)[C@@H](O)[C@@H]1O)c1ccc(O)cc1` [HYEMALOSIDE B]: the IC50 in assay [1] is 2.44 µM; in assay [3], 3.32 µM; in assay [4], above 18.3 µM. For the same compound, the outcome in assay [2] was inactive.

For `C[C@H]1O[C@H](Oc2c(-c3ccc(O)cc3)oc3cc(O)cc(O)c3c2=O)[C@@H](OC(=O)c2cc(O)c(O)c(O)c2)[C@@H](O)[C@H]1O`, the figures for the 50% inhibitory concentration (IC50) in assay [1], in assay [3] and in assay [4] were 3.03 µM, 3.38 µM and above 17.1 µM, respectively. For the same compound, in assay [2], the outcome was inactive.

Regarding `O=C(OC[C@H]1O[C@@H](Oc2ccc(O)cc2)[C@H](OC(=O)c2cc(O)c(O)c(O)c2)[C@@H](O)[C@@H]1O)c1cc(O)c(O)c(O)c1`, the half-maximal inhibitory concentration (IC50) in assay [1] stood at 0.55 µM; in assay [3], 0.28 µM; in assay [4], 5.05 µM. For the same compound, the result in assay [2] was inactive.

Regarding `O=C(O[C@H]1[C@H](Oc2ccc(O)cc2)O[C@H](CO)[C@@H](O)[C@@H]1O)c1cc(O)c(O)c(O)c1`, the IC50 in assay [1], in assay [3] and in assay [4] was above 23.5 µM in each case. Moreover, the result in assay [2] was inactive.

`O=C(O[C@@H]1[C@@H](OC(=O)c2cc(O)c(O)c(O)c2)[C@H](Oc2ccc(O)cc2)O[C@@H]2COC(=O)c3cc(O)c(O)c(O)c3-c3c(cc(O)c(O)c3O)C(=O)O[C@@H]12)c1cc(O)c(O)c(O)c1` [HYEMALOSIDE C]: the values for the IC50 in assay [1], in assay [3] and in assay [4] were 0.07 µM, 0.84 µM and 1.19 µM, respectively. Moreover, the result in assay [2] was inactive.

Regarding `O=C(O[C@H]1[C@H](O)[C@@H](O)[C@H](Oc2ccc(O)cc2)O[C@@H]1CO)c1cc(O)c(O)c(O)c1`, the IC50 in assay [1], in assay [3] and in assay [4] was above 23.5 µM each time. For the same compound, the result in assay [2] and in assay [5] was inactive.

With `O=C(OC[C@H]1O[C@@H](Oc2ccc(O)cc2)[C@H](OC(=O)c2cc(O)c(O)c(O)c2)[C@@H](OC(=O)c2cc(O)c(O)c(O)c2)[C@@H]1O)c1cc(O)c(O)c(O)c1` [HYEMALOSIDE A], the half-maximal inhibitory concentration (IC50) came to 0.18 µM in assay [1], 0.58 µM in assay [3] and 1.46 µM in assay [4]. In assay [2], the outcome was inactive.

As for `C[C@H]1O[C@H](Oc2c(-c3ccc(O)cc3)oc3cc(O)cc(O)c3c2=O)[C@@H](O)[C@@H](OC(=O)c2cc(O)c(O)c(O)c2)[C@H]1O`, the IC50 in assay [1] is 7.25 µM; in assay [3] it was 9.12 µM; in assay [4], above 17.1 µM. Moreover, the result in assay [2] was inactive.

Turning to `O=C(OC[C@H]1O[C@@H](Oc2c(-c3ccc(O)cc3)oc3cc(O)cc(O)c3c2=O)[C@H](O)[C@@H](O)[C@@H]1O)c1cc(O)c(O)c(O)c1`, the IC50 is 9.5 µM in assay [1], 5.19 µM in assay [3] and above 16.6 µM in assay [4]. Besides, the outcome in assay [2] was inactive.

Regarding `O=C(OC[C@H]1O[C@@H](Oc2ccc(O)cc2)[C@H](OC(=O)c2cc(O)c(O)c(O)c2)[C@@H](O)[C@@H]1OC(=O)c1cc(O)c(O)c(O)c1)c1cc(O)c(O)c(O)c1`, the 50% inhibitory concentration (IC50) in assay [1] was determined as 0.04 µM; in assay [3] it was 0.1 µM; in assay [4], 0.68 µM. Moreover, the outcome in assay [2] was inactive.

Take `O=C(OC[C@H]1O[C@@H](OC(=O)c2cc(O)c(O)c(O)c2)[C@H](OC(=O)c2cc(O)c(O)c(O)c2)[C@@H](O)[C@@H]1O)c1cc(O)c(O)c(O)c1`: the IC50 came out at 0.55 µM in assay [1], 0.28 µM in assay [3] and 10.2 µM in assay [4]. Besides, the outcome in assay [2] was inactive.

In the case of `C[C@@H]1O[C@@H](Oc2c(-c3ccc(O)c(O)c3)oc3cc(O)cc(O)c3c2=O)[C@H](O)[C@H](O)[C@H]1O` [QUERCITRIN], the IC50 was 12.5 µM in assay [1], 21.3 µM in assay [3] and above 22.3 µM in assay [4]. The result in assay [2] was inactive.
